Assay results reported in ChEMBL document CHEMBL4014344, “Discovery of the Soluble Guanylate Cyclase Stimulator Vericiguat (BAY 1021189) for the Treatment of Chronic Heart Failure” (J Med Chem, 2017).
Calls of active or inactive are those of the source. The calls are words filed in the database; no cut-off is given here.

Legend:
Rattus norvegicus [1] = experiment: Antihypertensive activity in L-NAME-treated renin transgenic rat co-expressing RenTG(mRRen2)27 assessed as reduction in proteinuria administered qd via oral gavage up to 21 days; type: functional
Procedure, shortened: (§1)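 Male RenTG(mRRen2)27 rats, 8 weeks old, given L-NAME in drinking water (50 mg/L) throughout. Randomised to placebo (2 mL/kg qd, n = 20) or 3 and 10 mg/kg/day po by gavage qd (n = 15 per group). Tail-cuff blood pressure on day 0, 7, 14 and 21. Plasma taken at day 22 end. Unpaired t test, mean ± SEM.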

[2] = Stimulation of rat sGC expressed in CHO cells using GTP as substrate assessed as increase in cGMP formation treated for 6 mins in presence of 100 nM SNAP by luminescence assay; type: cell-based
Procedure, shortened: (§2)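 CHO reporter cells overexpressing sGC, cultured 1 or 2 d, then loaded 3 h with coelenterazine in calcium-free Tyrode. Compound serial dilutions applied 6 min. Calcium added (final 3 mM) and luminescence read for 40 s by CCD camera. SNAP co-applied at 30 or 100 nM where stated. ODQ condition: 10 μM ODQ pretreatment for 3 h.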

[3] = Clearance in rat hepatocytes at 1 uM up to 90 mins by LC-MS/MS analysis; type: ADME, cell-based, Hepatocyte
Procedure, shortened: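 Rat hepatocytes at 1 × 10^6 viable cells/mL (trypan blue-corrected) in Williams' medium E, 1 μM substrate, MeCN ≤1%, 37 °C, pH 7.4. Sampled at 2−90 min, quenched with MeCN, analysed by LC-MS/MS.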

Cytochrome P450 3A4 [4] = molecular target: T1, Cytochrome P450 3A4 (Homo sapiens, UniProt P08684); experiment: Inhibition of human liver microsomes CYP3A4 using midazolam as substrate preincubated with compound followed by substrate addition; type: ADME
[5] = Stimulation of rat sGC expressed in CHO cells using GTP as substrate assessed as increase in cGMP formation treated for 6 mins in presence of 30 nM SNAP by luminescence assay; type: cell-based; procedure, shortened: as §2
Rattus norvegicus [6] = experiment: Antihypertensive activity in L-NAME-treated renin transgenic rat co-expressing RenTG(mRRen2)27 assessed as reduction in systolic blood pressure increase at 3 to 10 mg/kg, administered qd via oral gavage up to 21 days; type: functional, organism-based; procedure, shortened: as §1
Cytochrome P450 3A4 [7] = molecular target: T1, Cytochrome P450 3A4; experiment: Inhibition of human liver microsomes CYP3A4 using midazolam as substrate; type: ADME
[8] = Stimulation of rat sGC expressed in CHO cells using GTP as substrate assessed as increase in cGMP formation treated for 6 mins in presence of sGC inhibitor ODQ by luminescence assay; type: cell-based; procedure, shortened: as §2
[9] = molecular target: T2, Guanylate cyclase soluble subunit alpha-1 (Rattus norvegicus) (UniProt P19686); experiment: Stimulation of rat recombinant sGCalpha1 subunit expressed in CHO cells using alpha-[32P]GTP as substrate assessed as >=3 fold increase in [32P]cGMP formation after 10 mins by radioimmunoassay; type: cell-based
T2 sequence (whole entry): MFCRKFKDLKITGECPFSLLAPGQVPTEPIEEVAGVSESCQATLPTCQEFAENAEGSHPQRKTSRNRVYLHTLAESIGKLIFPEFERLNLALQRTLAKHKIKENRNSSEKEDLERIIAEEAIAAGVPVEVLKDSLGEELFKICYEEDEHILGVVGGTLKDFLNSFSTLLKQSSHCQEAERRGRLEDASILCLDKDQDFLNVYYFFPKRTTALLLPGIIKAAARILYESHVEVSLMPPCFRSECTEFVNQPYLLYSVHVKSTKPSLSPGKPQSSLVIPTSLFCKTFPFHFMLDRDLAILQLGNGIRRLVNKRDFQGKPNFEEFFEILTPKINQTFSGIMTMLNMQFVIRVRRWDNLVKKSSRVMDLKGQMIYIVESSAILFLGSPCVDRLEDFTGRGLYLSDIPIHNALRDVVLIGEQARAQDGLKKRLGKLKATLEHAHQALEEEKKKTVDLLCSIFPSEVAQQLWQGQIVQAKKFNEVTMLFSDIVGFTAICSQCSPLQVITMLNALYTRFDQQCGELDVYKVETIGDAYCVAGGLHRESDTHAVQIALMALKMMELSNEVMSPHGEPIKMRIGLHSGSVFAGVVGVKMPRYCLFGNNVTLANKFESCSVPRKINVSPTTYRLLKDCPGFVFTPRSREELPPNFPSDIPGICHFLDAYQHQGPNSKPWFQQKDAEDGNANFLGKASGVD

Rattus norvegicus [10] = experiment: Antihypertensive activity in L-NAME-treated renin transgenic rat co-expressing RenTG(mRRen2)27 assessed as reduction in heart hypertrophy in right ventricle administered qd via oral gavage up to 21 days relative to control; type: functional
Procedure, shortened: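 Renin transgenic RenTG(mRRen2)27 male rats, 8 weeks old, on L-NAME drinking water (50 mg/L). Dosed by gavage qd with placebo (n = 20) or 3 or 10 mg/kg/day (n = 15 each). At day 22 animals were anesthetized and sacrificed, and left and right ventricles were dissected and weighed for hypertrophy. Unpaired t test versus placebo.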

[11] = Clearance in iv dosed Beagle dog blood after 24 hrs by LC-MS analysis; type: ADME, organism-based, Canis lupus familiaris; details: whole blood
Procedure, shortened: (§3)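 Male Wistar rats and female beagle dogs. iv in plasma/DMSO (rat) or H2O/PEG 400/EtOH (dog). Oral gavage in H2O/PEG 400/EtOH for both. Rats jugular-catheterised ≥1 d before dosing. Usually >10 blood samples, at least two after 24 h. Plasma quantified by LC-MS with internal standard. CL, t1/2, Vss and F calculated from plasma curves. Blood clearance via blood/plasma ratio (20 min blood incubation).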

[12] = Clearance in iv dosed Wistar rat blood after 24 hrs by LC-MS analysis; type: ADME, organism-based; details: whole blood; procedure, shortened: as §3
Heart = experiment: Cardiotoxicity in Wistar rat assessed as effect on contractility administered for 20 mins; type: toxicity, tissue-based
Procedure, shortened: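 Male Wistar rats (200−250 g) anesthetized with Narcoren 100 mg/kg ip. Excised heart Langendorff-perfused at constant flow 10 mL/min with Krebs−Henseleit buffer gassed with 95% O2/5% CO2. Values expressed as relative change from baseline before compound application.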

[13] = Stimulation of rat sGC expressed in CHO cells using GTP as substrate assessed as increase in cGMP formation treated for 6 mins by luminescence assay; type: cell-based; procedure, shortened: as §2
Cytochrome P450 2C8 = molecular target: T3, Cytochrome P450 2C8 (Homo sapiens, UniProt P10632); experiment: Inhibition of human liver microsomes CYP2C8 using amodiaquine as substrate; type: ADME
T3 sequence (P10632 whole entry): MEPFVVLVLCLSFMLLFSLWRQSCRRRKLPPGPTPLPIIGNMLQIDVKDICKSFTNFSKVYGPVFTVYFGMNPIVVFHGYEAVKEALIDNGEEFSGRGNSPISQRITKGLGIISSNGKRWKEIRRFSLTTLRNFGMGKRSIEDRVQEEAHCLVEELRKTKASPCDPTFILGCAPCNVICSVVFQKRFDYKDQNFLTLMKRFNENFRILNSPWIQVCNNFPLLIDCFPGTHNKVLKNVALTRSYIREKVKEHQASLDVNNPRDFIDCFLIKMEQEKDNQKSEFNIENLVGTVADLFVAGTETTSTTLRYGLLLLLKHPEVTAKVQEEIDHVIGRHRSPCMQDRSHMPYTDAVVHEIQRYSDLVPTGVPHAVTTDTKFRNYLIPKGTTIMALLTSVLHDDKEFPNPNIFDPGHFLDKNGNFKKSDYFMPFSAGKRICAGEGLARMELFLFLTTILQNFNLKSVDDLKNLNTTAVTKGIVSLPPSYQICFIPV

T1 sequence (P08684 whole entry): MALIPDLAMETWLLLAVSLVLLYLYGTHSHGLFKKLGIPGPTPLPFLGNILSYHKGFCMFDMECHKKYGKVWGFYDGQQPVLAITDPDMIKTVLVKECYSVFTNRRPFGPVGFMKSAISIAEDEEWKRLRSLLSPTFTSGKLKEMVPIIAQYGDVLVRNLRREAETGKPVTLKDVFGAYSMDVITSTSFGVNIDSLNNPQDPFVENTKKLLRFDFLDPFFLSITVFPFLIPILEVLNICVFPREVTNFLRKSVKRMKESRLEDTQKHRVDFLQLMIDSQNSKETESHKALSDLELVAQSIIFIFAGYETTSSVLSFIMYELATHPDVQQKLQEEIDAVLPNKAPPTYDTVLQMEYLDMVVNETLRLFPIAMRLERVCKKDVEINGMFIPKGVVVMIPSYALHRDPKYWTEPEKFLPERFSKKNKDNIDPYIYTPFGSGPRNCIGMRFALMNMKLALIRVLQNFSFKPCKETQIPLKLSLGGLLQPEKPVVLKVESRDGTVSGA

COC(=O)Nc1c(N)nc(-c2nn(Cc3ccccc3F)c3ncc(F)cc23)nc1N [VERICIGUAT]
Activity (Rattus norvegicus [1]): Dose-dependent effect | EC50 [2]: 10.6 nM | CLhep predicted at 1 µM [3]: 1.67 mL/min/kg | IC50 (Cytochrome P450 3A4 [4]): > 50000 nM | EC50 [5]: 39 nM | Activity (Rattus norvegicus [6]): Active | IC50 (Cytochrome P450 3A4 [7]): > 50000 nM | EC50 [8]: 256 nM | MEC [9]: 0.3 µM | Activity (Rattus norvegicus [10]): Dose-dependent effect | clearance [11]: 3.33 mL/min/kg | clearance [12]: 5 mL/min/kg | Activity (Heart): Non-Toxic | EC50 [13]: 1000 nM | IC50 (Cytochrome P450 2C8): > 50000 nM
